Experiments:
[1] = tested on: cleaved caspase-7, Bcl-2, and Mcl-1; assay: Western blot of apoptosis related proteins in UM cells; format: cell-based
Procedure, shortened: (§1)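 Cells or xenograft tumour tissue were lysed in RIPA buffer with protease and phosphatase inhibitors. Lysates were cleared at 15,000 rpm, 4 °C for 15 min, and protein was quantified by BCA. Proteins were separated on 8%–12% SDS-PAGE, transferred to PVDF and blocked with 5% BSA. After primary and secondary antibodies, bands were detected by enhanced chemiluminescence.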

[2] = Pharmacokinetic studies in ICR mice; format: in vivo; conditions: male, mouse, plasma
Procedure, shortened: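 Male ICR mice received test compound at 5 mg/kg iv or 15 mg/kg po. Samples were centrifuged at 6800×g, 2–8 °C for 6 min, stored at −80 °C and quantified by LC–MS/MS.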

Gαq/11 [3] = assay: IP1 accumulation assay; format: cell-based; conditions: CHO-M1 cells, mean ± SEM (n = 3)
phosphorylated ERK = assay: Western blot of phosphorylated ERK in MP41 xenograft tumor tissues; format: in vivo, mice; conditions: testing dose
Procedure, shortened: as §1

92.1 cells = assay: Rescue assay, siRNA GNAQ knockdown in 92.1 cells; format: cell-based; conditions: 10 and 20 μmol/L; 72 h
Procedure, shortened: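 Cells were transfected with siRNA against GNA11 (MP41) or GNAQ (92.1), or with a matching control siRNA. After 48 h, cells were reseeded at 3000 cells/well and cultured 18–24 h. They were then exposed to test compound for 72 h. CCK-8 was added for 2–4 h and absorbance read at 450 nm. Data are mean ± SEM, n = 3.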

Gαq/11 [4] = target: Gαq/11 (Homo sapiens, UniProt P50148); assay: Agonist; format: cell-based; conditions: HEK293-AT1R cells; different concentrations
Sequence of Gαq/11 (Homo sapiens, UniProt P50148) (P50148 whole entry): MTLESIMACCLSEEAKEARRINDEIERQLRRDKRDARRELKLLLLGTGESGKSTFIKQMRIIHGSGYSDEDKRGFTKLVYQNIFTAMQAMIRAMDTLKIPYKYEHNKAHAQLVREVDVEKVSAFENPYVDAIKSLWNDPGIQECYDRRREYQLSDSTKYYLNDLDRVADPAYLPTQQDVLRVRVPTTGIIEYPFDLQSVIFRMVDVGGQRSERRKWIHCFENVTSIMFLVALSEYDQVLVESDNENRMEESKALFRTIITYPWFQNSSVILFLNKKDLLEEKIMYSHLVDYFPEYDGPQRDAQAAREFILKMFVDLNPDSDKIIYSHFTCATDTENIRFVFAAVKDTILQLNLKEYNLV
Sequence of Gαq/11 (Homo sapiens, UniProt P50148) (P62873 2-340 partner limits assumed): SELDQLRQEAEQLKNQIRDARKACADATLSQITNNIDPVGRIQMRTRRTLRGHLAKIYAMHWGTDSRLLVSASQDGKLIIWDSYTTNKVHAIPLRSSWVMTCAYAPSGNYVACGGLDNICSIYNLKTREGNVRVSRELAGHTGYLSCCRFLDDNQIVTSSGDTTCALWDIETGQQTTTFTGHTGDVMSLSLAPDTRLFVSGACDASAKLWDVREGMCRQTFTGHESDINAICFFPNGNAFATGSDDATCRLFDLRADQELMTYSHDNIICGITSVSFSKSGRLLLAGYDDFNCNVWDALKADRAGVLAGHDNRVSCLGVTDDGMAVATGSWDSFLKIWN
Sequence of Gαq/11 (Homo sapiens, UniProt P50148) (P59768 2-68 partner limits assumed): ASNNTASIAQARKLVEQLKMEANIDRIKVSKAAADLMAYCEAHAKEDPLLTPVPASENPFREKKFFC
Procedure, shortened: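 HEK293 cells transiently co-transfected with AT1R, Gαq-RLuc8, unlabeled Gβ1 and Gγ2-Venus, replated 24 h after transfection and cultured overnight. Cells were pretreated 1 h with test compound at several concentrations, then AngII was added, followed by coelenterazine as luciferase substrate. BRET between Gα and Gβγ was read on a plate reader. Runs were in triplicate, mean ± SEM (n = 3).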

AUC ([2]; iv, 5 mg/kg): 1620 ± 70 ng·h/mL
Cmax ([2]; iv, 5 mg/kg): 2470 ± 192 ng/mL
MRT ([2]; iv, 5 mg/kg): 1.1 ± 0.1 h
Tmax ([2]; iv, 5 mg/kg): 0.08 h
Vd ([2]; iv, 5 mg/kg): 3.9 ± 0.4 L/kg
clearance ([2]; iv, 5 mg/kg): 50.2 ± 2.1 mL/min/kg
half-life ([2]; iv, 5 mg/kg): 1.8 ± 0.2 h
AUC ([2]; po, 15 mg/kg): 2900 ± 358 ng·h/mL
Cmax ([2]; po, 15 mg/kg): 1040 ± 267 ng/mL
MRT ([2]; po, 15 mg/kg): 3.1 ± 0.7 h
Tmax ([2]; po, 15 mg/kg): 0.5 ± 0.4 h
bioavailability ([2]; po, 15 mg/kg): 59.5%
half-life ([2]; po, 15 mg/kg): 2.4 ± 0.7 h
Compound: CN1CCC[C@H]1CN1CCn2cc(-c3ccccc3)nc2[C@@H]1CC1CCCCC1 [GQ262]
Bcl-2 and Mcl-1 levels [1]: down-regulation
Cleaved caspase-7 level [1]: up-regulation
IP1 inhibition at 10 μmol/L (Gαq/11 [3]): 57.2 ± 1.9%
Phosphorylated ERK expression in tumor tissues (phosphorylated ERK): inhibited the phosphorylated ERK
Antiproliferative activity on GNAQ knockdown 92.1 cells (92.1 cells): no inhibitory effect on proliferation
Effect on AngII-induced BRET signals (Gαq/11 [4]): dose-dependently inhibitory efficacy on BRET signals
